Where a SMILES comes first, the peptide text is derived from it.
Experiments:
Bos taurus [1] = species on record: Bos taurus; test: Enhancement of [3H]ADTN to dopamine receptors at concentration of 100 nM
In short: (§1)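 Bovine caudate homogenized in 50 mM Tris-HCl pH 7.7 and spun twice at 40000 g. Pellet taken up in 50 mM Tris pH 7.1 with 0.1% ascorbic acid, 120 mM NaCl, 5 mM KCl, 2 mM CaCl2 and 10 μM pargyline. 0.4-0.6 mg protein incubated with 8 nM [3H]ADTN ± peptide (1, 10 or 100 nM), triplicate, 37 °C. Bound ligand collected by GF/B filtration and counted by scintillation.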

Bos taurus [2] = species on record: Bos taurus; test: Enhancement of [3H]ADTN to dopamine receptors at concentration of 10 nM; in short: as §1
Bos taurus [3] = species on record: Bos taurus; test: Enhancement of [3H]-ADTN to dopamine receptors at concentration of 1 nM; in short: as §1

- Enhancement (Bos taurus [1]): 46.2%
- Enhancement (Bos taurus [2]): 28%
- Enhancement (Bos taurus [3]): 16%
SMILES: CC(C)C[C@H](NC(=O)[C@@H]1CCCN1)C(=O)NCC(N)=O (H-Pro-Leu-Gly-NH2)

Source: ChEMBL document CHEMBL1123254, “Dopamine receptor modulation by Pro-Leu-Gly-NH2 analogues possessing cyclic amino acid residues at the C-terminal position” (J Med Chem, 1986)
